ChEMBL document CHEMBL4402518, “Identification of Novel Medulloblastoma Cell-Targeting Peptides for Use in Selective Chemotherapy Drug Delivery” (J Med Chem, 2020)
Activity calls are given as the source filed them. No cut-off for these calls is given here. Peptide text beside a SMILES is read from it. * marks the point of attachment. Glutaryl(5-(14-O-Dox)) = COc1cccc2c1C(=O)c1c(O)c3c(c(O)c1C2=O)C[C@@](O)(C(=O)COC(=O)CCCC(=O)*)C[C@@H]3O[C@H]1C[C@H](N)[C@H](O)[C@H](C)O1

How the values were obtained:
[1] = Drug uptake in human DaOY cells assessed as drug internalization at 0.1 to 1000 uM incubated for 24 hrs using C-terminal FITC-labeled compound by flow cytometry; format: ADME, cell-based
In short: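 FITC-labelled peptide at differing concentrations for 24 h, then cell-associated green fluorescence intensity measured by flow cytometry. Cells given non-fluorescent peptide served as control; n = 3 independent experiments.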

MRC5 [2] = experiment: Cytotoxicity against human MRC5 cells assessed as reduction in cell viability incubated for 72 hrs; format: cell-based; conditions: mrc5, 72 h
In short: (§1)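 Cells treated at increasing concentrations, with viability read 72 hours post-treatment by alamar blue assay. Data are mean ± S.E.M. from 3 independent experiments.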

[3] = Solubility of the compound in water using C-terminal FITC-labeled compound; format: physicochemical; conditions: buffer
[4] = Drug uptake in human DaOY cells assessed as drug internalization at 0.25 to 100 uM incubated for 24 hrs using C-terminal FITC labeled compound by confocal microscopy; format: ADME, cell-based
In short: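 Medulloblastoma cells exposed 24 h to fluorescently labelled peptide at 0.25 μM, 25 μM and 100 μM, then imaged by confocal microscopy. Cell membrane stained red, nucleus blue, peptide green. Untreated cells served as control.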

[5] = Stability of the compound in water using C-terminal FITC-labeled compound; format: physicochemical; conditions: buffer
[6] = Cytotoxicity against human NHA cells assessed as reduction in cell viability incubated for 72 hrs; format: cell-based; in short: as §1
Daoy [7] = experiment: Cytotoxicity against human DaOY cells assessed as reduction in cell viability incubated for 72 hrs; format: cell-based; in short: as §1
Daoy [8] = experiment: Binding affinity to human DaOY cell surface measured after 15 mins incubation using C-terminal FITC labeled compound by Live cell confocal microscopy; format: cell-based
[9] = Drug uptake in human DaOY cells assessed as drug internalization at 0.25 uM pretreated with actin polymerization inhibitor/macropinocytosis inhibitor, cytochalasin D 1 hr prior to compound addition and measured after 3 hrs by flow cytometry; format: ADME, cell-based
In short: (§2)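 To probe endocytic routes, cells were first pre-treated with non-toxic concentrations of one of four inhibitors before compound exposure. The inhibitors were genistein (caveolae), cytochalasin D (actin/macropinocytosis), amiloride hydrochloride (caveolae/macropinocytosis) and chlorpromazine hydrochloride (clathrin).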

[10] = Drug uptake in human DaOY cells assessed as drug localization in perinuclear and nuclear regions of cell at 0.25 uM measured after 15 to 30 mins by confocal microscopy; format: ADME, cell-based
[11] = Drug uptake in human DaOY cells assessed as drug localization in nucleus at 0.25 uM pretreated with actin polymerization inhibitor/macropinocytosis inhibitor, cytochalasin D 1 hr prior to compound addition and measured after 3 hrs by fluorescence live imaging microscopy analysis; format: ADME, cell-based
Daoy [12] = experiment: Cytotoxicity against human DaOY cells assessed as reduction in cell viability incubated for 72 hrs by AlamarBlue cell viability assay; format: functional, cell-based; in short: as §1
[13] = Drug uptake in human DaOY cells assessed as drug internalization at 0.25 uM pretreated with caveloae-uptake inhibitor, genistein 1 hr prior to compound addition and measured after 3 hrs by flow cytometry; format: ADME, cell-based; in short: as §2
[14] = Cytotoxicity against human NHA cells assessed as reduction in cell viability incubated for 72 hrs by AlamarBlue cell viability assay; format: cell-based; in short: as §1
[15] = Selectivity index, ratio of IC50 for human MRC5 cells to IC50 for human DaOY cells incubated for 72 hrs by AlamarBlue cell viability assay
[16] = Drug uptake in human DaOY cells assessed as primary life time at 0.25 uM measured after 3 hrs by fluorescence live imaging microscopy analysis; format: ADME, cell-based
[17] = Drug uptake in human DaOY cells assessed as drug internalization at 0.25 uM measured after 15 to 60 mins by confocal microscopy; format: ADME, cell-based
[18] = Drug uptake in human DaOY cells assessed as secondary lifetime at 0.25 uM measured after 3 hrs by fluorescence live imaging microscopy analysis; format: ADME, cell-based
[19] = Drug uptake in human DaOY cells assessed as drug internalization at 0.25 uM pretreated with caveloae/macropinocytosis inhibitor, amiloride hydrochloride 1 hr prior to compound addition and measured after 3 hrs by flow cytometry; format: ADME, cell-based; in short: as §2
MRC5 [20] = experiment: Cytotoxicity against human MRC5 cells assessed as reduction in cell viability incubated for 72 hrs by AlamarBlue cell viability assay; format: cell-based; conditions: MRC5, 72 h; in short: as §1
[21] = Drug uptake in human DaOY cells assessed as drug localization in cytoplasm at 0.25 uM pretreated with actin polymerization inhibitor/macropinocytosis inhibitor, cytochalasin D 1 hr prior to compound addition and measured after 3 hrs by fluorescence live imaging microscopy analysis; format: ADME, cell-based
[22] = Selectivity index, ratio of IC50 for human NHA cells to IC50 for human DaOY cells incubated for 72 hrs by AlamarBlue cell viability assay
[23] = Drug uptake in human DaOY cells assessed as drug localization in nucleus at 0.25 uM measured after 3 hrs by […]; format: ADME, cell-based
[24] = Drug uptake in human DaOY cells assessed as drug internalization at 0.25 uM pretreated with clathrin-mediated endocytosis inhibitor, chlorpromazine hydrochloride 1 hr prior to compound addition and measured after 3 hrs by flow cytometry; format: ADME, cell-based; in short: as §2
[25] = Stability in human serum incubated for up to 4 hrs by LC-MS/MS analysis; format: ADME, cell-free
[26] = Drug uptake in human DaOY cells assessed as drug localization by measuring punctuate pattern of expression throughout cell cytoplasm, perinuclear and nuclear region at 0.25 uM measured after 15 to 30 mins by confocal microscopy; format: ADME, cell-based
[27] = Ratio of IC50 of compound to IC50 of doxorubicin for cytotoxicity against human MRC5 cells assessed as reduction in cell viability incubated for 72 hrs by AlamarBlue cell viability assay; format: cell-based; conditions: read-out: Ratio IC50
[28] = Stability in mouse serum incubated for up to 4 hrs by LC-MS/MS analysis; format: ADME, cell-free
[29] = Drug uptake in human DaOY cells assessed as drug internalization at 0.25 uM measured after 3 hrs by flow cytometry; format: ADME, cell-based
[30] = Stability in mouse serum at 250 uM incubated for up to 4 hrs MALDI-TOF analysis; format: ADME, cell-free
[31] = Stability in human serum at 250 uM incubated for up to 4 hrs MALDI-TOF analysis; format: ADME, cell-free
[32] = Ratio of IC50 of compound to IC50 of doxorubicin for cytotoxicity against human NHA cells assessed as reduction in cell viability incubated for 72 hrs by AlamarBlue cell viability assay; format: cell-based; conditions: read-out: Ratio IC50

Molecule: H-FSRPAFL-OH
- Drug uptake [1]: Active
- Activity (MRC5 [2]): Non-Toxic
- solubility [3]: Soluble
- Drug uptake [4]: Active
- Stability [5]: Stable
- Activity [6]: Non-Toxic
- Activity (Daoy [7]): Non-Toxic
- Activity (Daoy [8]): Active

Molecule: COc1cccc2c1C(=O)c1c(O)c3c(c(O)c1C2=O)C[C@@](O)(C(=O)CO)C[C@@H]3O[C@H]1C[C@H](N)[C@H](O)[C@H](C)O1 [DOXORUBICIN]
- Drug uptake [9]: Active
- Drug uptake [10]: Active
- Drug uptake [11]: Active
- IC50 (Daoy [12]): 8.8 nM
- Drug uptake [13]: Active
- IC50 [14]: 113 nM
- Ratio IC50 [15]: 16.8
- Time [16]: 4.3 nanoseconds
- Drug uptake [17]: Active
- Time [18]: 1.3 nanoseconds
- Drug uptake [19]: Active
- IC50 (MRC5 [20]): 148 nM
- Drug uptake [21]: Active
- Ratio IC50 [22]: 12.8
- Drug uptake [23]: Active
- Drug uptake [24]: Active

Molecule: COc1cccc2c1C(=O)c1c(O)c3c(c(O)c1C2=O)C[C@@](O)(C(=O)COC(=O)CCCC(=O)N[C@H](C(=O)NCC(=O)NCC(=O)N[C@@H](CC(C)C)C(=O)N[C@@H](CO)C(=O)N[C@@H](Cc1c[nH]cn1)C(=O)N[C@@H](CCCNC(=N)N)C(=O)O)C(C)C)C[C@@H]3O[C@H]1C[C@H](N)[C@H](O)[C@H](C)O1 ({Glutaryl(5-(14-O-Dox))}-VGGLSHR-OH)
- IC50 (Daoy [12]): 130 nM

Molecule: COc1cccc2c1C(=O)c1c(O)c3c(c(O)c1C2=O)C[C@@](O)(C(=O)COC(=O)CCCC(=O)N[C@@H](Cc1ccccc1)C(=O)N[C@@H](CO)C(=O)N[C@@H](CCCNC(=N)N)C(=O)N1CCC[C@H]1C(=O)N[C@@H](C)C(=O)N[C@@H](Cc1ccccc1)C(=O)N[C@@H](CC(C)C)C(=O)O)C[C@@H]3O[C@H]1C[C@H](N)[C@H](O)[C@H](C)O1 ({Glutaryl(5-(14-O-Dox))}-FSRPAFL-OH)
- Drug uptake [9]: Not Active
- Stability [25]: Stable
- Drug uptake [26]: Active
- IC50 (Daoy [12]): 25 nM
- IC50 [14]: 842 nM
- Ratio IC50 [15]: 430.2
- Time [16]: 4.3 nanoseconds
- selectivity ratio at 72 h [27]: > 72
- Drug uptake [17]: Active
- Stability [28]: Stable
- Drug uptake [29]: Active
- Stability [30]: Stable
- Time [18]: 1.3 nanoseconds
- IC50 (MRC5 [20]): 10800 nM
- Stability [31]: Stable
- selectivity ratio at 72 h [32]: > 7.4
- Ratio IC50 [22]: 33.7
